Laboratory results reported in paper PMC3132447 (Diabetes, Obesity & Metabolism, 2011).
Marks after values point to notes of the source that are not given here.

Key:
[1] = test system: obese subjects with type 2 diabetes; test: Postprandial plasma glucose after a standardized test meal; assay type: in vivo, human; details: n = 30; for Time to 10% of total glucose AUC / Time to 20% of total glucose AUC / Time to ΔGLUmax: 0.2 U/kg s.c. before standardized meal, obese T2DM, median
Outline: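 Same crossover, fasting, 0.2 U/kg s.c. premeal dosing and standardized 692-kcal meal. Plasma glucose was sampled at −20, −10 and 0 min, every 10 min to 2 h, then every 15 min to 6 h. AUCs used the linear trapezoidal rule; incremental AUCs and GLUmax used ANOVA (subject, treatment, sequence, period). Ratio 90% CIs used Fieller's theorem on untransformed data; times used Wilcoxon with Hodges–Lehmann 90% CI.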

[2] = test system: obese subjects with type 2 diabetes; test: Hypoglycaemia and adverse events; assay type: in vivo, human; details: for Severe hypoglycaemia / Subjects with hypoglycaemia with blood glucose below 56 mg/dl / Subjects with an episode of hypoglycaemia 3–6 h after insulin administration: 0.2 U/kg s.c.; for Subjects with an episode of hypoglycaemia 3–6 h after insulin administration: blood glucose <70 mg/dl
NEFA = test: Non-esterified fatty acid; assay type: in vivo, human; details: for Mean NEFA concentration after subsequent increase / Time of lowest mean NEFA concentration: 0.2 U/kg s.c. before standardized meal; for Mean NEFA concentration after subsequent increase: after the nadir, within 6-h period; for Time of lowest mean NEFA concentration / Mean NEFA concentration at start (before decrease): obese T2DM; for Mean NEFA concentration at start (before decrease): baseline
Outline: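 Obese T2DM adults (n = 30) fasted 12 h with oral agents withheld. In a randomized two-way crossover with a 7-day washout, they received 0.2 U/kg s.c. of test insulin analogue within 2 min before a 692-kcal meal (54% carbohydrate, 17% protein, 28% lipid) eaten within 30 min. Plasma NEFA was sampled from −20 min to 6 h by validated kit; mean profiles.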

[3] = Serum insulin analogue concentrations after subcutaneous bolus; assay type: in vivo, human; details: n = 30; for Time to fraction of total insulin AUC (10%) / Time to fraction of total insulin AUC (20%) / Tmax (time to peak insulin concentration) / Insulin AUC0–1 h/AUC0–6 h, geometric mean / Insulin AUC0–2 h/AUC0–6 h, arithmetic mean (value in brackets) / Insulin AUC0–2 h/AUC0–6 h, geometric mean / Insulin AUC0–4 h/AUC0–6 h, arithmetic mean (value in brackets) / Insulin AUC0–4 h/AUC0–6 h, geometric mean: 0.2 U/kg s.c. before standardized meal, obese T2DM; for Time to fraction of total insulin AUC (10%) / Time to fraction of total insulin AUC (20%) / Tmax (time to peak insulin concentration): median; for Insulin AUC0–1 h/AUC0–6 h, geometric mean / Insulin AUC0–2 h/AUC0–6 h, arithmetic mean (value in brackets) / Insulin AUC0–2 h/AUC0–6 h, geometric mean / Insulin AUC0–4 h/AUC0–6 h, arithmetic mean (value in brackets) / Insulin AUC0–4 h/AUC0–6 h, geometric mean: serum analogue
Outline: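 Same crossover and 0.2 U/kg s.c. premeal dosing in obese T2DM (n = 30). Serum test insulin analogue was measured by an analogue-specific kit at a central laboratory over 6 h. Non-compartmental analysis gave Cmax, Tmax and linear-trapezoidal AUC fractions. Ratios with 90% CI used ANOVA on ln-transformed data; times used Hodges–Lehmann 90% CI for median differences.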

[4] = subcutaneously injected; cited from earlier work
[5] = point estimate (90% CI), Fieller's Theorem, untransformed data
[6] = point estimate (90% CI), Hodges and Lehmann method
[7] = point estimate (90% CI), ln-transformed data

| Substance | Time to 10% of total glucose AUC [1] | Time to 20% of total glucose AUC [1] | Time to ΔGLUmax [1] | Severe hypoglycaemia [2] | Subjects with hypoglycaemia with blood glucose below 56 mg/dl [2] | Subjects with an episode of hypoglycaemia 3–6 h after insulin administration [2] [subjects] | Mean NEFA concentration after subsequent increase (NEFA) [mmol/L] | Time of lowest mean NEFA concentration (NEFA) [min] | Mean NEFA concentration at start (before decrease) (NEFA) [mmol/L] | Time to fraction of total insulin AUC (10%) [3] | Time to fraction of total insulin AUC (20%) [3] | Tmax (time to peak insulin concentration) [3] | Insulin AUC0–1 h/AUC0–6 h, geometric mean [3] [%] | Insulin AUC0–2 h/AUC0–6 h, arithmetic mean (value in brackets) [3] [%] | Insulin AUC0–2 h/AUC0–6 h, geometric mean [3] [%] | Insulin AUC0–4 h/AUC0–6 h, arithmetic mean (value in brackets) [3] [%] | Insulin AUC0–4 h/AUC0–6 h, geometric mean [3] [%] | also measured |
| --- | --- | --- | --- | --- | --- | --- | --- | --- | --- | --- | --- | --- | --- | --- | --- | --- | --- | --- |
| insulin aspart | 40.0 ^† min | 65.0 ^† min | 59.5 ^† min | no cases of severe hypoglycaemia requiring intervention | eight | 15 | 0.31 | 120 | 0.51 | 60.5 ^† min | 91.0 ^† min | 93.0 ^† min | 11 | 3.6 | 35 | 4.3 | 77 | Time of the remaining hypoglycaemia episodes after administration ([2]; episodes outside 3–6 h, one value per episode): 60 min |
| insulin glulisine | 40.0 ^† min | 67.5 ^† min | 60.0 ^† min | no cases of severe hypoglycaemia requiring intervention | Five | 10 | 0.32 | 180 | 0.50 | 60.0 ^† min | 90.0 ^† min | 120.0 ^† min | 14 | 3.6 | 36 | 4.3 | 78 | GLUmax, mean ratio glulisine/aspart [1, 5]: 94% (90–99); Glucose AUC0–1 h, mean ratio glulisine/aspart [1, 5]: 94% (90–99); Glucose AUC0–1 h/AUC0–6 h, mean ratio glulisine/aspart [1, 5]: 95% (92–99); Glucose AUC0–2 h/AUC0–6 h, mean ratio glulisine/aspart [1, 5]: 96% (94–99); Glucose AUC0–4 h/AUC0–6 h, mean ratio glulisine/aspart [1, 5]: 99% (97–100); Glucose AUC0–6 h, mean ratio glulisine/aspart [1, 5]: 98% (95–104); ΔGLUmax, mean ratio glulisine/aspart [1, 5]: 81% (70–100); Time to 10% of total glucose AUC, median difference glulisine vs aspart [1, 6]: -2 min; Time to 20% of total glucose AUC, median difference glulisine vs aspart [1, 6]: 0 (−4 to 3) min; Time to ΔGLUmax, median difference glulisine vs aspart [1, 6]: -5 min; GLUmax, mean difference glulisine vs aspart ([1]; point estimate (90% CI), analysis of variance, untransformed data): -11 mg/dL; Tmax, median difference glulisine vs aspart [3, 6]: 17 min; Insulin AUC0–1 h/AUC0–6 h, mean ratio glulisine/aspart [3, 7]: 127% (106–152); Insulin AUC0–2 h/AUC0–6 h, mean ratio glulisine/aspart [3, 7]: 103% (95–110); Insulin AUC0–4 h/AUC0–6 h, mean ratio glulisine/aspart [3, 7]: 101% (99–103) |
| regular human insulin [RHI] |  |  |  |  |  |  |  |  |  |  |  |  |  |  |  |  |  | Duration of action [4]: > 8 h; Time of peak effect after dosing [4]: 3 h |
